{"source": "paper PMC12265513", "about": "(bioRxiv, 2025)", "key": {"BRAF-RBD": {"tested_on": "BRAF-RBD", "assay": "Intact MS counter screen", "format": "binding", "conditions": "deconvoluted MS", "in_short": "(§1)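 Dual screen: NEDD9-SH3 (1-64) and BRAF-RBD, each at 1 μM, were mixed in one reaction with 100 μM covalent fragment. Controls were 100 μM iodoacetamide or 1% DMSO. Buffer was 50 mM HEPES pH 7.4, 100 mM NaCl, 4 h at 21°C. Reactions were quenched to 0.2% formic acid and read by RapidFire QTOF MS. Hits formed a single adduct on NEDD9-SH3 at least two-fold greater than on BRAF-RBD.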"}, "NEDD9-SH3 (1-64)": {"tested_on": "NEDD9-SH3 (1-64)", "assay": "Intact protein mass spectrometry, covalent modification of the SH3 domain", "format": "binding", "conditions": "intact MS and 2-D NMR", "in_short": "as §1"}, "HPAECs": {"tested_on": "HPAECs", "assay": "Anti-collagen III immunofluorescence in HPAECs", "format": "cell-based, human", "conditions": "24 hr, n=3", "in_short": "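HPAECs grown on glass chamber slides were exposed to test compound for 24 hr. They were then fixed in 4% formalin in PBS and blocked with 10% goat albumin in PBS for 1 hr at room temperature. Primary antibody (1:100) was applied overnight at 4°C. Collagen III deposition and NEDD9-positive cells were scored by immunofluorescence.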"}, "NEDD9-SMAD3 complex": {"tested_on": "NEDD9-SMAD3 complex", "assay": "NEDD9-SMAD3 complex formation", "format": "cell-based, human", "conditions": "H2O2 (500 μM) for 20 min, n=3", "in_short": "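HPAECs were treated with 500 μM H2O2 for 20 min with or without test compound. The complex was measured two ways. One was anti-NEDD9 immunoprecipitation followed by anti-SMAD3 immunoblot. The other was proximity ligation with mouse anti-NEDD9 and rabbit anti-SMAD3, normalised to total NEDD9 expression. n=3.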"}, "NEDD9": {"tested_on": "NEDD9", "assay": "NEDD9 immunoblot in HPAECs", "format": "cell-based, human", "conditions": "50-200 μM for 30-120 min, basal conditions, vs vehicle, n=3", "in_short": "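Confluent HPAECs in EBM-2 medium received test compound from a 10 mM DMSO stock, with DMSO as vehicle, for 30, 60 or 120 min. Lysates were immunoblotted with anti-NEDD9 (1:1000) overnight at 4°C, then peroxidase secondary and ECL detection.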"}, "[1]": {"target": "GST-fused construct of the NEDD9-SH3 domain (Homo sapiens, UniProt Q14511)", "assay": "Fluorescence polarization, direct binding of FITC-labeled pep01 probe"}}, "note": "pKd: −log10 of the molar value. Peptide text beside a SMILES is read from it. * marks the point of attachment. FITC = O=C1OC2(c3ccc(O)cc3Oc3cc(O)ccc32)c2ccc(NC(=S)*)cc21; Ahx = NCCCCCC(=O)O", "data": [{"smiles": "C[C@@H]1CCN(C(=O)CCl)[C@@H](C(N)=O)C1", "note": "[Fragment 2, (2R,4R)-1-(2-chloroacetyl)-4-methylpiperridine-2-carboxamide]", "values": [{"measurement": "BRAF-RBD modification", "setting": "BRAF-RBD", "result": "did not show BRAF-RBD modification"}, {"measurement": "adduct formation to NEDD9-SH3", "setting": "NEDD9-SH3 (1-64)", "result": "dose- and time-dependent increase in adduct formation"}]}, {"smiles": "C=CC(=O)Nc1cc(C(F)(F)F)cc(C(F)(F)F)c1", "note": "[Fragment 1, N-[3,5-Bis(trifluoromethyl)phenyl] acrylamide]", "values": [{"measurement": "fibrosis in cellulo by anti-collagen III immunofluorescence", "setting": "HPAECs", "result": "decreased fibrosis"}, {"measurement": "NEDD9-SMAD3 complex formation", "setting": "NEDD9-SMAD3 complex", "result": "restored NEDD9-SMAD3 complex formation"}, {"measurement": "NEDD9 protein quantity by immunoblot", "setting": "NEDD9", "result": "decreased NEDD9 protein quantity"}]}, {"smiles": "C[C@H](NC(=O)[C@H](CCC(=O)O)NC(=O)[C@H](CC(=O)O)NC(=O)CCCCCNC(=S)Nc1ccc2c(c1)C(=O)OC21c2ccc(O)cc2Oc2cc(O)ccc21)C(=O)N1CCC[C@H]1C(=O)N1CCC[C@H]1C(=O)N[C@@H](CCCCN)C(=O)N1CCC[C@H]1C(=O)N[C@@H](CO)C(=O)N[C@@H](CCCNC(=N)N)C(=O)N1CCC[C@H]1C(=O)NCC(=O)N[C@@H](Cc1ccc(O)cc1)C(=O)N1CCC[C@H]1C(=O)N[C@@H](CO)C(N)=O", "note": "[FITCylated pep01] ({FITC-Ahx}-DEAPPKPSRPGYPS-NH2)", "values": [{"measurement": "pKd", "setting": "[1]", "result": 5.40}]}]}
